Structures are written as SMILES. Some results are limits rather than exact numbers.

Consider 33 molecules from ChEMBL document CHEMBL5149984, “Discovery of HN37 as a Potent and Chemically Stable Antiepileptic Drug Candidate” (J Med Chem, 2021).

The target in series [1] is Potassium voltage-gated channel subfamily KQT member 2 (Rattus norvegicus) (UniProt O88943). The series can be described thus: Agonist activity at rat Kv7.2 channel expressed in CHO cells assessed as shift of half voltage of maximal activation at 10 uM by whole cell patch clamp based electrophysiological method. The note with it: filed as agonist. The procedure, abridged: (§1)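 Rat KCNQ2 cotransfected with EGFP plasmid by Lipofectamine 3000 into CHO cells (DMEM/F12, 10% FBS; split 24 h before transfection). Whole-cell recording at room temperature. Pipette: 145 mM KCl, 1 mM MgCl2, 5 mM EGTA, 10 mM HEPES, 5 mM MgATP, pH 7.3. Bath, constantly perfused: 140 mM NaCl, 5 mM KCl, 2 mM CaCl2, 1.5 mM MgCl2, 10 mM glucose, 10 mM HEPES, pH 7.4. Signals filtered at 1 kHz. Compound at 10 μM. I/I0 is outward current amplitude with over without compound. ΔV1/2 is the shift in V1/2 from Boltzmann fits of activation curves. Mean ± SEM.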
Sequence of Potassium voltage-gated channel subfamily KQT member 2 (Rattus norvegicus) (O88943 whole entry, the tested form may be a part): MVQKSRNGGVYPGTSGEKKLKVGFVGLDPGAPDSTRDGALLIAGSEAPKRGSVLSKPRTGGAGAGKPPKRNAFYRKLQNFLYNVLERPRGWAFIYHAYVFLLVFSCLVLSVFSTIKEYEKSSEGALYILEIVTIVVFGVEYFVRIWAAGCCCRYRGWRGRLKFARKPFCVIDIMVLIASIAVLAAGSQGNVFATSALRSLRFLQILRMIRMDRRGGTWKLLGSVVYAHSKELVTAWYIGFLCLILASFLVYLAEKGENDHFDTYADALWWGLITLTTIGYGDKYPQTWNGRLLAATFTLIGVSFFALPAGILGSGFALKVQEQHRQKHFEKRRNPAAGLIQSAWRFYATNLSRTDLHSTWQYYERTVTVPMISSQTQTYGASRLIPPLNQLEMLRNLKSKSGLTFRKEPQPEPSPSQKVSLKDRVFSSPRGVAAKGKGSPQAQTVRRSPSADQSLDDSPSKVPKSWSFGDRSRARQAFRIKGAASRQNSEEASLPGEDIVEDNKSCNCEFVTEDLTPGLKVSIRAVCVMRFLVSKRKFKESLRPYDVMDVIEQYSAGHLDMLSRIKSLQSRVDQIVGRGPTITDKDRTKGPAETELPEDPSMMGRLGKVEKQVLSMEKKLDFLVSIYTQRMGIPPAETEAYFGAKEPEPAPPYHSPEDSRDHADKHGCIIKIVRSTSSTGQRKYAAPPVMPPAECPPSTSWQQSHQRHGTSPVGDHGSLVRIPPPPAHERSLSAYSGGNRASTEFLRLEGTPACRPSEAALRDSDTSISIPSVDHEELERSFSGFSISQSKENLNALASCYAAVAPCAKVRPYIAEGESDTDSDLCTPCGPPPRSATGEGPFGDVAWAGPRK
(Patch clamp records ionic current or voltage across a cell membrane.)

Series [2] shares this target. The series can be described thus: Agonist activity at rat Kv7.2 channel expressed in CHO cells assessed as amplitude change of outward current at 10 uM by whole cell patch clamp based electrophysiological method. As to conditions: filed as agonist. The procedure, abridged:
as §1

Series [3] is filed under the species Mus musculus. The series can be described thus: Anticonvulsant activity in C57BL/6 mouse 6 Hz seizure model at 44 mA measured after 1 hr. In kind it is functional.
The species entered for series [4] is Mus musculus. The series is described as follows: Anticonvulsant activity in Kunming mouse assessed as reduction in Sc-PTZ induced seizure after 1 hr. Format: functional. An outline of the steps:
(§2)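 sc-PTZ test in male KM mice. Compound suspended in 0.5% CMC-Na and given orally 1 h before PTZ (freshly dissolved in normal saline, 100 mg/kg). Protection against clonic seizures scored; ED50 by nonlinear regression.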

The species named for series [5] is Mus musculus. The series is described as follows: Anticonvulsant activity in Kunming mouse assessed as reduction in MES-induced seizure after 1 hr. In kind it is functional. An outline of the steps: (§3)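 MES test in male KM mice. Compounds freshly suspended in 0.5% CMC-Na and given by gavage at 20 mL/kg; 160 V stimulus through ear clips. Protection scored as absence of hindlimb tonic extension; time course at 0.25, 0.5, 1 and 2 h, otherwise tested at 1 h. ED50 from dose−response by nonlinear regression; Fisher's exact test versus vehicle.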

Series [6] can be described thus: Neurotoxicity in po dosed Kunming mouse assessed as motor impairment after 1 hr by rotarod test. In kind it is toxicity, organism-based. As to conditions: in vivo, po, 1 h. An outline of the steps: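 Male KM mice dosed intragastrically with compound freshly suspended in 0.5% CMC-Na. Rotarod performance scored 1 h after dosing as the fraction of animals showing motor impairment. Fisher's exact test versus vehicle; TD50 from nonlinear dose−response fit.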
On the technique in general: In the rotarod test animals must keep their balance on a rotating rod.

Series [7] is filed under the species Mus musculus. The series is described as follows: Anticonvulsant activity in C57BL/6 mouse 6 Hz seizure model at 32 mA measured after 1 hr. Format: functional.
Series [8] concerns Mus musculus. The series can be described thus: Anticonvulsant activity in MES induced Kunming mouse model of seizure at 30 mg/kg, po after 1 hr. Format: functional. The procedure, abridged: as §3
In series [9] the test system is Mus musculus. The series is described as follows: Anticonvulsant activity in pentylenetetrazol induced Kunming mouse model of seizure at 30 mg/kg, po after 1 hr. In kind it is functional. An outline of the steps:
as §2

For the molecule `C#CCN(Cc1ccc(F)cc1)c1ccc(NC(=O)OC)c(F)c1`, the Activity was -22 mV in series [1] and 2.09 in [2].

Consider `C#CCN(Cc1ccc(F)cc1)c1ccc(NC(=O)OC)c(C)c1`, for which the values for the Activity in series [1] and in series [2] were -23.3 mV and 4.8, respectively.

Regarding `C#CCN(Cc1ccc(Br)cc1)c1ccc(NC(=O)OC)cc1`, the Activity in series [1] is -25.1 mV; in series [2], 3.75.

With `CC[C@H](C(N)=O)N1CCCC1=O` [LEVITIRACETAM], the ED50 in series [3] was 376 mg/kg; in series [4], above 500 mg/kg; in series [5] it was above 500 mg/kg; in series [7] it was 41.5 mg/kg. In addition, the Activity in [6] is above 500 mg/kg.

For the molecule `C#CCN(Cc1ccc(F)cc1)c1ccc(NC(=O)OCC(C)C)cc1`, the Activity was -14.3 mV in [1] and 1.23 in series [2].

Take `C#CCN(Cc1ccc(F)cc1)c1ccc(NC(=O)OC(C)(C)C)cc1`: the figures for the Activity in series [1] and in series [2] were -19.4 mV and 1.05, respectively.

On to `C#CCN(Cc1cccc(OC)c1)c1ccc(NC(=O)OC)cc1`, for which the values for the Activity in series [1] and in series [2] were -12.5 mV and 2.72, respectively.

Regarding `C#CCN(Cc1ccc(F)cc1)c1ccc(NC(=O)OC)cc1C`, the Activity is -3.42 mV in series [1] and 1.4 in [2].

Take `C#CCN(Cc1ccc(F)cc1)c1ccc(NC(=O)OC)cc1`: the Activity in series [8] is 50%; in series [1] it was -24.2 mV; in [2] it was 3.27; in [9] it was 60%.

Regarding `C#CCN(Cc1ccc(F)cc1)c1ccc(NC(=O)OC)c(C(F)(F)F)c1`, the Activity in series [1] is -10.4 mV; in series [2] it was 1.42.

Take `C#CCN(Cc1ccc(F)cc1)c1ccc(F)c(NC(=O)OC)c1`: the Activity is -18.7 mV in [1] and 2.75 in series [2].

Regarding `C#CCN(Cc1ccc(F)c(C(F)(F)F)c1)c1ccc(NC(=O)OC)cc1`, the Activity in series [1] is -15.6 mV; in series [2], 1.33.

Turning to `C#CCN(Cc1ccc(F)cc1)c1ccc(NC(=O)OC)c(OC(F)(F)F)c1`, the Activity in [1] was -13.2 mV; in series [2], 1.24.

With `C#CCN(Cc1ccc(F)cc1)c1ccc(NC(=O)OCC)cc1`, the Activity is -7.26 mV in series [1] and 1.99 in [2].

For the molecule `C#CCN(Cc1ccc(F)cc1)c1ccc(NC(=O)OCc2ccccc2)cc1`, the Activity in [1] was -11.5 mV; in series [2], 2.09.

As to `C#CCN(Cc1ccc(F)cc1)c1ccc(NC(=O)OC)cc1F`, the figures for the Activity in series [1] and in series [2] were -9.06 mV and 1.39, respectively.

Consider `C#CCN(Cc1ccc(F)cc1)c1ccc(NC(=O)OCC2COC(C)(C)O2)cc1` (stereo not drawn), for which the values for the Activity in series [1] and in series [2] were -3.95 mV and 2.11, respectively.

In the case of `C#CCN(Cc1ccc(C)cc1)c1ccc(NC(=O)OC)cc1`, the Activity in series [1] is -5.77 mV; in series [2] it was 1.05.

For `C#CCN(Cc1ccc(F)cc1)c1ccc(NC(=O)OC)cc1C#N`, the Activity in series [1] is -9.62 mV; in series [2], 1.94.

Turning to `CC1(C)O[C@@H]2[C@@H](CO[C@@]3(COS(N)(=O)=O)OC(C)(C)O[C@@H]23)O1` [TOPIRAMATE], the ED50 in series [3] is above 500 mg/kg; in [4], above 200 mg/kg; in series [5], 35.5 mg/kg; in series [7] it was above 500 mg/kg. For the same molecule, the Activity in series [6] was 379.2 mg/kg.

Take `C#CCN(Cc1ccc(F)cc1)c1ccc(NC(=O)OC)cc1Cl`: the Activity in [1] was -2.06 mV; in [2] it was 1.19.

As to `C#CCN(Cc1ccc(F)cc1)c1c(C)cc(NC(=O)OC)cc1C`, the Activity turned out to be 13.5 mV in series [1] and 0.72 in [2].

For the molecule `C#CCN(Cc1ccc(F)cc1)c1ccc(NC(=O)OC)c(C#N)c1`, the Activity was -5.1 mV in series [1] and 0.52 in series [2].

For `C#CCN(Cc1ccc(F)c(F)c1)c1ccc(NC(=O)OC)cc1`, the Activity in series [1] is -14.9 mV; in series [2], 2.52.

For `C#CCN(Cc1cccc(F)c1)c1ccc(NC(=O)OC)cc1`, the Activity in [1] is -21.1 mV; in [2] it was 2.33.

On to `C#CCN(Cc1ccc(F)cc1)c1ccc(NC(=O)OC)c(Cl)c1`, for which the Activity in series [1] was -7.06 mV; in series [2], 1.09.

In the case of `C#CCN(Cc1ccc(F)cc1)c1ccc(NC(=O)OCC=C)cc1`, the values for the Activity in series [1] and in series [2] were -14.5 mV and 1.01, respectively.

Regarding `C#CCN(Cc1ccccc1F)c1ccc(NC(=O)OC)cc1`, the Activity was -7.6 mV in series [1] and 2.31 in series [2].

With `C#CCN(Cc1ccccc1Cl)c1ccc(NC(=O)OC)cc1`, the results for the Activity in series [1] and in [2] were -16.5 mV and 2.29, respectively.

Turning to `C#CCN(Cc1ccc(F)cc1)c1ccc(NC(C)=O)cc1`, the Activity in series [1] was -6.09 mV; in series [2], 1.8.

For `C#CCN(Cc1ccc(F)cc1)c1ccccc1NC(=O)OC`, in series [2], the Activity came out at 0.95.

Regarding `C#CCN(Cc1ccc(F)cc1)c1ccc(NC(=O)OCC)c(N)c1`, the Activity is -47.9 mV in series [1] and 1.53 in [2].

With `C#CCN(Cc1ccc(F)cc1)c1cccc(NC(=O)OC)c1`, the values for the Activity in series [1] and in series [2] were 3.6 mV and 1.65, respectively.

Broadly, the ED50 is the dose at which the effect has come halfway, by size or by number of responders.
